Data from ChEMBL document CHEMBL5634162, “Cyclohexylalanine-Containing α-Helical Amphipathic Peptide Targets Cardiolipin, Rescuing Mitochondrial Dysfunction in Kidney Injury” (J Med Chem, 2024).
Active and inactive are the calls of the source. No cut-off for these calls is given here. Where a SMILES comes first, the peptide text is derived from it. Bridges are numbered along the chain shown (N, C = ends). Roman numbers before positions name the chains, in order. [ ]: non-standard residue; d: D form. The star is where a group is joined. 5TAMRA = CN(C)c1ccc2c(c1)Oc1cc(N(C)C)ccc1C21OC(=O)c2cc(C(=O)*)ccc21; Cha = N[C@@H](CC1CCCCC1)C(=O)O

How the values were obtained:
Lipid bilayer [1] = experiment: Binding affinity to DLCL-rich POPC/POPE by fluorescence based analysis
Lipid bilayer [2] = experiment: Binding affinity to cardiolipin-rich POPC/POPE by fluorescence based analysis
In short: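 NBD-labelled peptide monomer at 1 μM in PBS, mixed with liposomes of POPC/POPE (2:1) containing 10% CL, with CL-free POPC/POPE liposomes for comparison. Association was followed by NBD fluorescence (ex 467/em 536 nm), n = 3. For dissociation, liposomes were at 100 μM and unlabelled acetylated peptide was added stepwise up to 40 μM, with a 10 min dark incubation before each read.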

[3] = Drug localization in mitochondria of human HeLa cells at EC50 incubated for 3 hrs by fluorescence based assay; type: ADME

Row | Activity (Lipid bilayer [1]) | Activity (Lipid bilayer [2]) | SMILES | Drug uptake [3]
1 | Active | Active | CC(=O)N[C@@H](CC1CCCCC1)C(=O)N[C@@H](CS)C(=O)N[C@@H](CCCNC(=N)N)C(=O)N[C@@H](CC(C)C)C(=O)N[C@@H](CC1CCCCC1)C(=O)N[C@@H](CCCNC(=N)N)C(=O)N[C@@H](CCCNC(=N)N)C(=O)N[C@@H](CC1CCCCC1)C(=O)N[C@@H](CS)C(=O)N[C@@H](CCCNC(=N)N)C(N)=O (Ac-[Cha]CRL[Cha]RR[Cha]CR-NH2) | –
2 | – | – | CC(=O)N[C@@H](CC(C)C)C(=O)N[C@H]1CSSC[C@@H](C(=O)N[C@@H](CCCNC(=N)N)C(N)=O)NC(=O)[C@H](CC(C)C)NC(=O)[C@H](CCCNC(=N)N)NC(=O)[C@H](CCCNC(=N)N)NC(=O)[C@H](CC2CCCCC2)NC(=O)[C@H](CC2CCCCC2)NC(=O)[C@H](CCCNC(=N)N)NC(=O)[C@@H](NC(=O)[C@H](CC(C)C)NC(=O)c2ccc3c(c2)C(=O)OC32c3ccc(N(C)C)cc3Oc3cc(N(C)C)ccc32)CSSC[C@@H](C(=O)N[C@@H](CCCNC(=N)N)C(N)=O)NC(=O)[C@H](CC(C)C)NC(=O)[C@H](CCCNC(=N)N)NC(=O)[C@H](CCCNC(=N)N)NC(=O)[C@H](CC2CCCCC2)NC(=O)[C@H](CC2CCCCC2)NC(=O)[C@H](CCCNC(=N)N)NC1=O (I: Ac-LCR[Cha][Cha]RRLCR-NH2 / II: 5TAMRA-LCR[Cha][Cha]RRLCR-NH2; disulfide I:2-II:9, I:9-II:2) | 53%
3 | – | – | CC(=O)N[C@@H](CC1CCCCC1)C(=O)N[C@H]1CSSC[C@@H](C(=O)N[C@@H](CCCNC(=N)N)C(N)=O)NC(=O)[C@H](CC2CCCCC2)NC(=O)[C@H](CCCNC(=N)N)NC(=O)[C@H](CCCNC(=N)N)NC(=O)[C@H](CC(C)C)NC(=O)[C@H](CC2CCCCC2)NC(=O)[C@H](CCCNC(=N)N)NC(=O)[C@@H](NC(=O)[C@H](CC2CCCCC2)NC(=O)c2ccc3c(c2)C(=O)OC32c3ccc(N(C)C)cc3Oc3cc(N(C)C)ccc32)CSSC[C@@H](C(=O)N[C@@H](CCCNC(=N)N)C(N)=O)NC(=O)[C@H](CC2CCCCC2)NC(=O)[C@H](CCCNC(=N)N)NC(=O)[C@H](CCCNC(=N)N)NC(=O)[C@H](CC(C)C)NC(=O)[C@H](CC2CCCCC2)NC(=O)[C@H](CCCNC(=N)N)NC1=O (I: Ac-[Cha]CR[Cha]LRR[Cha]CR-NH2 / II: 5TAMRA-[Cha]CR[Cha]LRR[Cha]CR-NH2; disulfide I:2-II:9, I:9-II:2) | 53%
4 | – | – | CC(=O)N[C@@H](CC(C)C)C(=O)N[C@H]1CSSC[C@@H](C(=O)N[C@@H](CCCNC(=N)N)C(N)=O)NC(=O)[C@H](CC2CCCCC2)NC(=O)[C@H](CCCNC(=N)N)NC(=O)[C@H](CCCNC(=N)N)NC(=O)[C@H](CC2CCCCC2)NC(=O)[C@H](CC(C)C)NC(=O)[C@H](CCCNC(=N)N)NC(=O)[C@@H](NC(=O)[C@H](CC(C)C)NC(=O)c2ccc3c(c2)C(=O)OC32c3ccc(N(C)C)cc3Oc3cc(N(C)C)ccc32)CSSC[C@@H](C(=O)N[C@@H](CCCNC(=N)N)C(N)=O)NC(=O)[C@H](CC2CCCCC2)NC(=O)[C@H](CCCNC(=N)N)NC(=O)[C@H](CCCNC(=N)N)NC(=O)[C@H](CC2CCCCC2)NC(=O)[C@H](CC(C)C)NC(=O)[C@H](CCCNC(=N)N)NC1=O (I: Ac-LCRL[Cha]RR[Cha]CR-NH2 / II: 5TAMRA-LCRL[Cha]RR[Cha]CR-NH2; disulfide I:2-II:9, I:9-II:2) | 53%
5 | – | – | CC(=O)N[C@@H](CC(C)C)C(=O)N[C@H]1CSSC[C@@H](C(=O)N[C@@H](CCCNC(=N)N)C(N)=O)NC(=O)[C@H](CC(C)C)NC(=O)[C@H](CCCNC(=N)N)NC(=O)[C@H](CCCNC(=N)N)NC(=O)[C@H](CC(C)C)NC(=O)[C@H](CC2CCCCC2)NC(=O)[C@H](CCCNC(=N)N)NC(=O)[C@@H](NC(=O)[C@H](CC(C)C)NC(=O)c2ccc3c(c2)C(=O)OC32c3ccc(N(C)C)cc3Oc3cc(N(C)C)ccc32)CSSC[C@@H](C(=O)N[C@@H](CCCNC(=N)N)C(N)=O)NC(=O)[C@H](CC(C)C)NC(=O)[C@H](CCCNC(=N)N)NC(=O)[C@H](CCCNC(=N)N)NC(=O)[C@H](CC(C)C)NC(=O)[C@H](CC2CCCCC2)NC(=O)[C@H](CCCNC(=N)N)NC1=O (I: Ac-LCR[Cha]LRRLCR-NH2 / II: 5TAMRA-LCR[Cha]LRRLCR-NH2; disulfide I:2-II:9, I:9-II:2) | 53%
6 | – | – | CC(=O)N[C@@H](CC(C)C)C(=O)N[C@H]1CSSC[C@@H](C(=O)N[C@@H](CCCNC(=N)N)C(N)=O)NC(=O)[C@H](CC2CCCCC2)NC(=O)[C@H](CCCNC(=N)N)NC(=O)[C@H](CCCNC(=N)N)NC(=O)[C@H](CC(C)C)NC(=O)[C@H](CC(C)C)NC(=O)[C@H](CCCNC(=N)N)NC(=O)[C@@H](NC(=O)[C@H](CC(C)C)NC(=O)c2ccc3c(c2)C(=O)OC32c3ccc(N(C)C)cc3Oc3cc(N(C)C)ccc32)CSSC[C@@H](C(=O)N[C@@H](CCCNC(=N)N)C(N)=O)NC(=O)[C@H](CC2CCCCC2)NC(=O)[C@H](CCCNC(=N)N)NC(=O)[C@H](CCCNC(=N)N)NC(=O)[C@H](CC(C)C)NC(=O)[C@H](CC(C)C)NC(=O)[C@H](CCCNC(=N)N)NC1=O (I: Ac-LCRLLRR[Cha]CR-NH2 / II: 5TAMRA-LCRLLRR[Cha]CR-NH2; disulfide I:2-II:9, I:9-II:2) | 53%
7 | – | – | CC(=O)N[C@@H](CC1CCCCC1)C(=O)N[C@H]1CSSC[C@@H](C(=O)N[C@@H](CCCNC(=N)N)C(N)=O)NC(=O)[C@H](CC(C)C)NC(=O)[C@H](CCCNC(=N)N)NC(=O)[C@H](CCCNC(=N)N)NC(=O)[C@H](CC2CCCCC2)NC(=O)[C@H](CC2CCCCC2)NC(=O)[C@H](CCCNC(=N)N)NC(=O)[C@@H](NC(=O)[C@H](CC2CCCCC2)NC(=O)c2ccc3c(c2)C(=O)OC32c3ccc(N(C)C)cc3Oc3cc(N(C)C)ccc32)CSSC[C@@H](C(=O)N[C@@H](CCCNC(=N)N)C(N)=O)NC(=O)[C@H](CC(C)C)NC(=O)[C@H](CCCNC(=N)N)NC(=O)[C@H](CCCNC(=N)N)NC(=O)[C@H](CC2CCCCC2)NC(=O)[C@H](CC2CCCCC2)NC(=O)[C@H](CCCNC(=N)N)NC1=O (I: Ac-[Cha]CR[Cha][Cha]RRLCR-NH2 / II: 5TAMRA-[Cha]CR[Cha][Cha]RRLCR-NH2; disulfide I:2-II:9, I:9-II:2) | 53%
